Measurements taken from ChEMBL document CHEMBL1140972, “Synthesis and structure-activity relationship of 3-phenylquinoxaline 1,4-di-N-oxide derivatives as antimalarial agents” (Eur J Med Chem, 2008).

What was measured:
[1] = Resistant index, ratio of IC50 for chloroquine-resistant Plasmodium falciparum K1 to IC50 for chloroquine-sensitive Plasmodium falciparum 3D7; type: functional
How it was run: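 IC50 against K1 divided by IC50 against 3D7 (drug-sensitive NF54 clone). Both from [3H]-hypoxanthine incorporation over 48 h: asynchronous cultures at 0.5% parasitemia, 2.5% hematocrit, 3-fold dilutions 10.0–0.0412 µg/mL in triplicate. Label added at 24 h. Means of 2–3 independent experiments.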

KB = assay: Cytotoxicity against human KB cells after 48 hrs by alamar blue assay; type: cell-based
Plasmodium falciparum [2] = assay: Antimalarial activity after 48 hrs against chloroquine-resistant Plasmodium falciparum K1 by [3H]hypoxanthine uptake; type: functional, organism-based
How it was run: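 Asynchronous P. falciparum K1 culture (65-75% ring stage, 0.5% parasitemia; chloroquine, pyrimethamine, cycloguanil resistant) at 2.5% hematocrit in RPMI 1640 with 0.5% Albumax II, glucose, L-glutamine, 5 µM hypoxanthine. Triplicate 3-fold dilutions 10.0–0.0412 µg/mL, DMSO ≤0.01% final, 37 °C, 5% CO2. [3H]-hypoxanthine (0.2 µCi/well) added at 24 h, incorporation counted after further 24 h. IC50 by curve fit, 2–3 experiments.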

Plasmodium falciparum [3] = assay: Antimalarial activity after 48 hrs against chloroquine-sensitive Plasmodium falciparum 3D7 by [3H]hypoxanthine uptake; type: functional, organism-based
How it was run: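 Asynchronous culture (65-75% rings, 0.5% parasitemia, 2.5% final hematocrit) in RPMI 1640 with 0.5% Albumax II, 0.2% glucose, 0.03% L-glutamine and 5 µM hypoxanthine. Triplicate wells with a 3-fold series of 10.0–0.0412 µg/mL; final DMSO ≤0.01%. 37 °C, 5% CO2: 24 h, then 0.2 µCi/well [3H]hypoxanthine for a further 24 h. Frozen, harvested, scintillation-counted. IC50 from curve fit; mean of 2–3 experiments.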

[4] = Selectivity index, ratio of IC50 for human KB cells to IC50 for chloroquine-sensitive Plasmodium falciparum 3D7; type: toxicity, cell-based; settings: read-out: Ratio IC50
How it was run: (§1)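 KB IC50 divided by the parasite IC50 (K1 or 3D7). KB cells seeded at 4×10^4 cells/mL in RPMI 1640 with 10% heat-inactivated FCS and grown 24 h. Triplicate dilution series then added for 72 h. AlamarBlue for 2–4 h, fluorescence ex 530/em 585 nm, IC50 by curve fit. Podophyllotoxin as positive control.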

[5] = Selectivity index, ratio of IC50 for human KB cells to IC50 for chloroquine-resistant Plasmodium falciparum K1; type: toxicity, cell-based; settings: read-out: Ratio IC50; how it was run: as §1

SMILES | Ratio IC50 [1] | IC50 (KB) [µM] | IC50 (Plasmodium falciparum [2]) [nM] | IC50 (Plasmodium falciparum [3]) [nM] | selectivity ratio [4] | selectivity ratio [5]
Cc1cc2c(cc1C)[n+]([O-])c(-c1ccc(F)cc1)c(C#N)[n+]2[O-] | 0.73 | 18.8 | 930 | 1260 | 14.9 | 20.4
N#Cc1c(-c2ccc(OC(F)(F)F)cc2)[n+]([O-])c2cc(Cl)c(Cl)cc2[n+]1[O-] | – | – | – | > 10000 | – | –
CCOC(=O)c1c(-c2ccccc2)[n+]([O-])c2ccc(Cl)cc2[n+]1[O-] | – | – | – | 3220 | – | –
CCOC(=O)c1c(-c2ccc(C)cc2)[n+]([O-])c2ccccc2[n+]1[O-] | – | – | – | > 10000 | – | –
CCOC(=O)c1c(-c2ccccc2)[n+]([O-])c2cc(F)c(F)cc2[n+]1[O-] | – | – | – | > 10000 | – | –
COc1ccc2c(c1)[n+]([O-])c(C#N)c(-c1ccc(F)cc1)[n+]2[O-] | 0.42 | 18.5 | 360 | 870 | 21.3 | 50.9
N#Cc1c(-c2ccc(F)cc2)[n+]([O-])c2ccc(F)cc2[n+]1[O-] | – | – | – | 5780 | – | –
N#Cc1c(-c2ccccc2)[n+]([O-])c2ccccc2[n+]1[O-] | – | – | – | 2350 | – | –
Cc1cc2c(cc1C)[n+]([O-])c(-c1ccc(OC(F)(F)F)cc1)c(C#N)[n+]2[O-] | – | – | – | > 5000 | – | –
COC(=O)c1ccc(-c2c(C#N)[n+]([O-])c3cc(F)ccc3[n+]2[O-])cc1 | – | – | – | > 20000 | – | –
COc1ccc2c(c1)[n+]([O-])c(C#N)c(-c1ccccc1)[n+]2[O-] | 0.49 | 10.5 | 720 | 1470 | 7.12 | 14.5
COC(=O)c1ccc(-c2c(C#N)[n+]([O-])c3cc(OC)ccc3[n+]2[O-])cc1 | – | – | – | 3160 | – | –
Cc1ccc2c(c1)[n+]([O-])c(C#N)c(-c1ccc(OC(F)(F)F)cc1)[n+]2[O-] | 0.51 | 8.12 | 380 | 750 | 10.8 | 21.4
CCOC(=O)c1c(-c2ccccc2)[n+]([O-])c2ccccc2[n+]1[O-] | – | – | – | > 10000 | – | –
N#Cc1c(-c2ccc(F)cc2)[n+]([O-])c2cc(Cl)c(Cl)cc2[n+]1[O-] | – | – | – | > 10000 | – | –
Cc1ccc(-c2c(C#N)[n+]([O-])c3ccccc3[n+]2[O-])cc1 | – | – | – | 3460 | – | –
N#Cc1c(-c2ccc(Cl)cc2)[n+]([O-])c2ccc(C(F)(F)F)cc2[n+]1[O-] | 1.13 | 2.76 | 1770 | 1560 | 1.77 | 1.56
N#Cc1c(-c2ccc(OC(F)(F)F)cc2)[n+]([O-])c2ccc(F)cc2[n+]1[O-] | – | 2.61 | > 8000 | 1700 | 1.54 | –
COc1ccc(-c2c(C#N)[n+]([O-])c3cc(C)c(C)cc3[n+]2[O-])cc1 | – | – | – | 3020 | – | –
N#Cc1c(-c2ccc(Cl)cc2)[n+]([O-])c2ccc(Cl)cc2[n+]1[O-] | – | – | – | > 5000 | – | –

SMILES | Ratio IC50 [1] | IC50 (KB) [µM] | IC50 (Plasmodium falciparum [2]) [nM] | IC50 (Plasmodium falciparum [3]) [nM] | selectivity ratio [4] | selectivity ratio [5]
COC(=O)c1ccc(-c2c(C#N)[n+]([O-])c3cc(C(F)(F)F)ccc3[n+]2[O-])cc1 | – | – | – | 2030 | – | –
COC(=O)c1ccc(-c2c(C#N)[n+]([O-])c3cc(Cl)ccc3[n+]2[O-])cc1 | – | – | – | > 20000 | – | –
N#Cc1c(-c2ccc(F)cc2)[n+]([O-])c2ccc(C(F)(F)F)cc2[n+]1[O-] | 0.79 | 2.85 | 520 | 660 | 4.32 | 5.48
COc1ccc(-c2c(C#N)[n+]([O-])c3cc(F)ccc3[n+]2[O-])cc1 | – | – | – | > 20000 | – | –
Cc1ccc(-c2c(C#N)[n+]([O-])c3cc(Cl)ccc3[n+]2[O-])cc1 | – | – | – | > 10000 | – | –
Cc1ccc2c(c1)[n+]([O-])c(C#N)c(-c1ccc(F)cc1)[n+]2[O-] | 0.42 | 11.2 | 370 | 880 | 12.7 | 30.4
COc1cc([C@@H]2c3cc4c(cc3[C@H](O)[C@H]3COC(=O)[C@H]23)OCO4)cc(OC)c1OC [PODOFILOX] | – | 0.003 | – | – | – | –
N#Cc1c(-c2ccc(OC(F)(F)F)cc2)[n+]([O-])c2ccccc2[n+]1[O-] | 0.21 | 2.76 | 270 | 1270 | 2.17 | 10.3
CCN(CC)CCCC(C)Nc1ccnc2cc(Cl)ccc12 (stereo not given) [CHLOROQUINE] | – | 110 | – | – | – | –
N#Cc1c(-c2ccc(F)cc2)[n+]([O-])c2ccc(Cl)cc2[n+]1[O-] | – | – | – | 5830 | – | –
N#Cc1c(-c2ccccc2)[n+]([O-])c2ccc(C(F)(F)F)cc2[n+]1[O-] | 0.55 | 2.82 | 180 | 330 | 8.55 | 15.7
COC(=O)c1ccc(-c2c(C#N)[n+]([O-])c3cc(C)ccc3[n+]2[O-])cc1 | – | – | – | 2150 | – | –
COc1ccc(-c2c(C#N)[n+]([O-])c3cc(OC)ccc3[n+]2[O-])cc1 | – | – | – | 2290 | – | –
COc1ccc(-c2c(C#N)[n+]([O-])c3ccccc3[n+]2[O-])cc1 | – | – | – | 3140 | – | –
COc1ccc(-c2c(C#N)[n+]([O-])c3cc(Cl)ccc3[n+]2[O-])cc1 | – | – | – | > 10000 | – | –
O=C(O)c1c(-c2ccc(Cl)cc2)[n+]([O-])c2ccccc2[n+]1[O-] | – | – | – | > 10000 | – | –
COc1ccc(-c2c(C#N)[n+]([O-])c3cc(C)ccc3[n+]2[O-])cc1 | – | – | – | 2770 | – | –
CCOC(=O)c1c(-c2ccccc2)[n+]([O-])c2cc(Cl)c(Cl)cc2[n+]1[O-] | – | – | – | > 7000 | – | –
N#Cc1c(-c2ccccc2)[n+]([O-])c2ccc(Cl)cc2[n+]1[O-] | – | – | – | > 5000 | – | –
N#Cc1c(-c2ccc(Cl)cc2)[n+]([O-])c2ccccc2[n+]1[O-] | 0.41 | 9.73 | 410 | 1010 | 9.63 | 23.6

SMILES | Ratio IC50 [1] | IC50 (KB) [µM] | IC50 (Plasmodium falciparum [2]) [nM] | IC50 (Plasmodium falciparum [3]) [nM] | selectivity ratio [4] | selectivity ratio [5]
COc1ccc2c(c1)[n+]([O-])c(C#N)c(-c1ccc(C)cc1)[n+]2[O-] | 2.83 | 16.9 | 2290 | 810 | 20.9 | 7.39
N#Cc1c(-c2ccc(F)cc2)[n+]([O-])c2ccccc2[n+]1[O-] | – | – | – | 3910 | – | –
Cc1ccc(-c2c(C#N)[n+]([O-])c3cc(C(F)(F)F)ccc3[n+]2[O-])cc1 | 1.21 | 3.17 | 870 | 720 | 4.4 | 3.64
N#Cc1c(-c2ccc(OC(F)(F)F)cc2)[n+]([O-])c2ccc(Cl)cc2[n+]1[O-] | 1.31 | 2.35 | 930 | 710 | 3.31 | 2.53
Cc1ccc(-c2c(C#N)[n+]([O-])c3cc(F)ccc3[n+]2[O-])cc1 | – | – | – | > 10000 | – | –
Cc1ccc2c(c1)[n+]([O-])c(C#N)c(-c1ccccc1)[n+]2[O-] | 0.48 | 11.7 | 740 | 1550 | 7.52 | 15.8
CCOC(=O)c1c(-c2ccccc2)[n+]([O-])c2cc(C)c(C)cc2[n+]1[O-] | – | > 60 | > 10000 | 1180 | > 50 | –
COc1ccc2c(c1)[n+]([O-])c(C#N)c(-c1ccc(Cl)cc1)[n+]2[O-] | 0.64 | 17.5 | 470 | 730 | 24 | 37.5
CCOC(=O)c1c(-c2ccccc2)[n+]([O-])c2ccc(C)cc2[n+]1[O-] | – | – | – | > 10000 | – | –
CCOC(=O)c1c(-c2ccccc2)[n+]([O-])c2ccc(OC)cc2[n+]1[O-] | – | – | – | > 10000 | – | –
Cc1ccc2c(c1)[n+]([O-])c(C#N)c(-c1ccc(Cl)cc1)[n+]2[O-] | 0.39 | 9.25 | 190 | 480 | 19.3 | 49.5
COC(=O)c1ccc(-c2c(C#N)[n+]([O-])c3ccccc3[n+]2[O-])cc1 | – | – | – | 6540 | – | –
COc1ccc2c(c1)[n+]([O-])c(C#N)c(-c1ccc(OC(F)(F)F)cc1)[n+]2[O-] | 1.35 | 8.25 | 1250 | 930 | 8.87 | 6.58
N#Cc1c(-c2ccccc2)[n+]([O-])c2ccc(F)cc2[n+]1[O-] | – | – | – | > 10000 | – | –
N#Cc1c(-c2ccc(Cl)cc2)[n+]([O-])c2ccc(F)cc2[n+]1[O-] | – | – | – | 4210 | – | –
COc1ccc(-c2c(C#N)[n+]([O-])c3cc(C(F)(F)F)ccc3[n+]2[O-])cc1 | – | – | – | 2440 | – | –
Cc1ccc(-c2c(C(=O)O)[n+]([O-])c3ccccc3[n+]2[O-])cc1 | – | – | – | > 10000 | – | –
COc1ccc(-c2c(C#N)[n+]([O-])c3cc(Cl)c(Cl)cc3[n+]2[O-])cc1 | – | – | – | > 20000 | – | –
CCOC(=O)c1c(-c2ccc(Cl)cc2)[n+]([O-])c2ccccc2[n+]1[O-] | – | – | – | > 10000 | – | –
